Results from ChEMBL document CHEMBL1151788, “Synthesis and biological activity of 1-methyl-tryptophan-tirapazamine hybrids as hypoxia-targeting indoleamine 2,3-dioxygenase inhibitors” (Bioorg Med Chem, 2008).
Activity calls are given as the source filed them. The rule behind the calls is not given here.

Key:
[1] = target: Indoleamine 2,3-dioxygenase 1 (Homo sapiens, UniProt P14902); test: Inhibition of indoleamine 2,3-dioxygenase in aerobic condition
[2] = Hypoxic cytotoxicity ratio of IC50 for mouse EMT6/KU cells in aerobic condition to IC50 for mouse EMT6/KU cells in hypoxic condition; assay type: functional
Procedure, shortened: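 IC50 values came from clonogenic survival of EMT6/KU cells after 5 h drug exposure at 37 °C, either aerobic (CO2 incubator) or hypoxic (5% CO2/95% N2 chamber), with Giemsa-stained colonies counted after 7–10 days. The ratio is IC50(aerobic)/IC50(hypoxic).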

[3] = Cytotoxicity against mouse EMT6/KU cells in hypoxic condition for 5 hrs measured after 7 to 10 days; assay type: functional, cell-based
Procedure, shortened: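 Drug medium (DMSO stock diluted in medium) was added and the cells were held 5 h at 37 °C in a hypoxic chamber flushed with 5% CO2/95% N2. After drug removal, colonies grew 7–10 days, then were methanol-fixed, Giemsa-stained and counted for surviving fraction.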

[4] = Cytotoxicity against mouse EMT6/KU cells in aerobic condition for 5 hrs measured after 7 to 10 days; assay type: functional, cell-based
Procedure, shortened: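 Late-log cells were plated at 10^3, 5×10^2 or 2×10^2 per dish and grown 24 h. Drug in DMSO diluted in medium was then given in a CO2 incubator at 37 °C for 5 h. After washout, colonies grew 7–10 days and were methanol-fixed, Giemsa-stained and counted.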

Compound | Ki [1] | Ratio IC50 [2] | IC50 [3] | IC50 [4] | Activity [1]
Cn1cc(C[C@H](NC(=O)OC(C)(C)C)C(=O)NCCCCNc2n[n+]([O-])c3ccccc3[n+]2[O-])c2ccccc21 | 367 µM | >5 | 8 µM | > 40 µM | 
O=C(NCCCCCNc1n[n+]([O-])c2ccccc2[n+]1[O-])C(F)(F)F |  |  |  |  | inactive
Nc1nc2ccccc2[n+]([O-])n1 |  |  | > 40 µM | > 80 µM | inactive
Cn1cc(C[C@H](NC(=O)OC(C)(C)C)C(=O)NCCCCCNc2nc3ccccc3[n+]([O-])n2)c2ccccc21 | 76.3 µM | 1.3 | 33 µM | 42 µM | 
Cn1cc(C[C@H](NC(=O)OC(C)(C)C)C(=O)O)c2ccccc21 |  |  |  |  | inactive
O=C(NCCCCNc1nc2ccccc2[n+]([O-])n1)C(F)(F)F |  |  |  |  | inactive
O=C(NCCCCNc1n[n+]([O-])c2ccccc2[n+]1[O-])C(F)(F)F |  |  |  |  | inactive
Cn1cc(C[C@H](NC(=O)OC(C)(C)C)C(=O)NCCCCCNc2n[n+]([O-])c3ccccc3[n+]2[O-])c2ccccc21 | 197 µM | 4.9 | 7.1 µM | 35 µM | 
O=C(NCCCCCNc1nc2ccccc2[n+]([O-])n1)C(F)(F)F |  |  |  |  | inactive
Cn1cc(C[C@H](NC(=O)OC(C)(C)C)C(=O)NCCCCNc2nc3ccccc3[n+]([O-])n2)c2ccccc21 | 87.1 µM | 1.1 | 33 µM | 36 µM | 
Nc1n[n+]([O-])c2ccccc2[n+]1[O-] [TIRAPAZAMINE] |  | 3.2 | 12 µM | 38 µM | inactive
